Bioassay records deposited in PubChem by Broad Institute.
In the library only some 2.4% were active in any assay of this set; here they are far more common.
S100A4 MyoIIA – blocks human S100A4 binding to myosin IIA peptide; P26447; S100A4/TAMRA-MyoIIA peptide fluorescence polarization; inhibition, % at 10.7 µM; actives 0.14% (n = 360,000);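 active = mean inhibition of at least 70% across replicates, with every replicate also reaching that level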
Target sequence (P26447 whole entry, looked up): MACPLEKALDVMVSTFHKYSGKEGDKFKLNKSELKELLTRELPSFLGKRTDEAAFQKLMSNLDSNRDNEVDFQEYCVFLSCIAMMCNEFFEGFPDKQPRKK
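assay system = human S100A4 monomer with TAMRA-labelled myosin IIA peptide | also added = labelled myosin peptide probe, 5 nM | incubation = 5 min between mix addition and reading | control set = DMSO and TFP controls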
PGC1a acetyl inh – modulators of PGC1a acetylation. U2OS PGC1a acetylation, AlphaScreen anti-acetyl-lysine; with virally co-expressed GCN5 acetyltransferase. inhibition, % at 15.6 µM. actives 0.17% (n = 350,000);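 active = every replicate shows inhibition of at least 40%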;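 also: 0% = neutral control wells and 100% = positive control wells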
ARNT-TACC3 inh – disrupts binding between human ARNT and TACC3 | inhibition, % at 9.99 µM | actives 0.66% (n = 390,000) | AlphaScreen His-ARNT PAS-B/GST-TACC3 binding, luminescence; TACC3 fragment carries E629A point mutation | AID 623870;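 active = mean inhibition of replicates at least 50% and at least half of replicates each reaching 50%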;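 also: 0% = complete ARNT plus TACC3 wells and 100% = ARNT alone without TACC3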
Ecoli rRNA inh – selective bacterial rRNA inhibition in E. coli. E. coli WT GFP vs humanized-ribosome RFP mutants, fluorescence, 24 h; hits give low values; DMSO median 0, no signal -100. GFP signal change (wild-type ribosome), % (no concentration beside the values). actives 1.6% (n = 350,000). AID 720706;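 active = significant combined selectivity score with lowered wild-type GFP, culture density cut under 30%, mutant RFP and density less affected; inactive = any of these conditions unmet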
ERAP1 HTS inh – inhibitors of human ERAP1 aminopeptidase | Q9NZ08 | recombinant ERAP1, Leu-AMC fluorescence, 60 min | inhibition, % at 10.7 µM | actives 0.15% (n = 340,000);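 active = mean replicate inhibition of at least 30%, or all replicates individually reaching that 30% level; inactive = mean below 30% and not every replicate reaching it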;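 also: 0% = neutral control wells and 100% = L-leucinethiol positive control wells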
Casp6 inh – caspase-6 (human) enzyme inhibition | P55212 | purified caspase-6, Z-VEID-R110 cleavage fluorescence | inhibition, % at 12.5 µM | actives 0.53% (n = 350,000) | AID 686996;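 active = mean inhibition across replicates at least about 35%, with every replicate also reaching that limit, limit read from the data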;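 also: 0% = median of neutral control wells and 100% = no fluorescence left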
Target sequence (P55212 24-179 limits assumed): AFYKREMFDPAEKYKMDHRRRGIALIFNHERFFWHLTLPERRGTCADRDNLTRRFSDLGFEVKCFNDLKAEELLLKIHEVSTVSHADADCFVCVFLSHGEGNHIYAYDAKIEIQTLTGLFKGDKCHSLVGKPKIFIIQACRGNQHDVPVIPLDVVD
Target sequence (P55212 194-293 limits assumed): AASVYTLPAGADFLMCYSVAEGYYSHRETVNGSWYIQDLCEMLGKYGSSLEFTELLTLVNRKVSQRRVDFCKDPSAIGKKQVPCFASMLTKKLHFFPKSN
* = called active by the depositor; . = no result shown; + = active, no number.

SMILES	S100A4 MyoIIA	PGC1a acetyl inh	ARNT-TACC3 inh	Ecoli rRNA inh	ERAP1 HTS inh	Casp6 inh
O=c1[nH][nH]c2c([N+](=O)[O-])ccc(F)c12	-1	.	.	1	5	66*
O=C(NNC(=S)Nc1cccc2ccccc12)c1cccc(Br)c1	.	4	29*	.	.	.
O=C(O)C1C2CC3C(OC(=O)C31)C2Cl (stereo not drawn)	.	-15	-10	.	.	.
COc1ccccc1CNC(=O)C[C@@H]1C=C[C@@H](NC(=O)CN(C)C)[C@H](CO)O1	.	4	.	0	.	.
Cc1ccc(C(=O)O)cc1-c1ccc(/C=C2\SC(=O)N(CC(=O)Nc3ccccc3)C2=O)o1	4	2	-2	6	2	35*
COc1ccccc1CCC(=O)NC1CCCN(c2ccc(C(F)(F)F)cn2)C1 (stereo not drawn)	-3	2	0	8	-4	-2
Cc1[nH]nc(C(=O)NN=Cc2ccccc2Cl)c1N=NN(C)C	-8	4	-2	-21*	1	-2
CCOC(=O)c1sc(N2C(=O)C(O)=C(C(=O)c3ccco3)C2c2ccc(C)o2)nc1C (stereo not drawn)	-6	.	11	-18	3	25
N#C/C(=N\Nc1ccc(F)cc1)C(=O)C1CC1	-9	1	.	-34*	0	0
Cc1noc(C)c1S(=O)(=O)Nc1ccc2c(c1)C(=O)N([C@@H](C)CO)C[C@H](C)[C@@H](CN(C)Cc1ccc(C(F)(F)F)cc1)OCCCC[C@@H](C)O2	-3	-2	2	-1	0	2
O=C(CCc1ccc(O)c(O)c1)NNC(=S)NCCc1ccccc1	5	.	-5	0	2	7
C[C@@H]1CN([C@@H](C)CO)S(=O)(=O)c2ccc(-c3cccnc3)cc2O[C@@H]1CN(C)C(=O)C1CCCCC1	0	-4	4	3	1	2
Cn1ncc(Br)c1C(=O)N1CCCC1	0	.	-11	13	0	1
O=C(NCCc1ccc(Cl)cc1)c1ccc2[nH]c(=O)c(=O)[nH]c2c1	-6	6	-3	-25*	0	5
COc1ccc2c(=O)c(C(=O)NCCc3ccccc3)c[nH]c2c1	-3	.	3	-27*	-1	1
C[C@H]1CN([C@@H](C)CO)C(=O)c2cc(Br)cnc2O[C@H]1CN(C)C(=O)c1ccccc1F	139*	4	4	2	-3	-6
O=C(NCc1ccccn1)C(=O)N/N=C/c1ccccc1O	7	7	64*	8	1	2
COc1cc(CO)cc(I)c1O[C@H]1C=C(C(=O)NCCO)C[C@@H](NCc2ccccc2F)[C@@H]1O	23	12	-22	.	-1	7
CO[C@@H]1CN(C)C(=O)c2cc(NC(=O)NC3CCCC3)ccc2OC[C@@H](C)NC[C@@H]1C	.	.	.	1	.	.
CO[C@H]1CN(C)C(=O)c2ccc(NC(C)=O)cc2OC[C@@H](C)N(C(=O)c2cnccn2)C[C@H]1C	.	10	.	-1	.	.
C[C@H]1CN([C@@H](C)CO)C(=O)c2cc(Br)cnc2O[C@@H]1CN(C)C(=O)NC1CCCC1	7	-1	-3	4	-1	-1
NC(=O)c1ccc(Oc2cccc3cccnc23)c([N+](=O)[O-])c1	-9	11	-7	6	-1	4
CCOC=C1SC(=S)N(c2ccccc2OC)C1=O	127*	-4	.	-1	-2	1
Cc1cc(C(=O)N/N=C/c2c(C)[nH]n(-c3ccccc3)c2=O)n[nH]1	6	.	84*	-2	1	4
COc1ccc(CCNC(=O)c2cc3c(=O)n4ccccc4nc3n(C3CCCCC3)c2=N)cc1	-11	.	3	-30	-22	4
SMILES	S100A4 MyoIIA	PGC1a acetyl inh	ARNT-TACC3 inh	Ecoli rRNA inh	ERAP1 HTS inh	Casp6 inh
Cc1[nH]c2ccccc2c1C(=O)CSc1nc2ccccc2[nH]1	0	3	9	-28*	-2	-1
COc1ccc(NC(=O)N(C)C[C@@H]2Oc3ccc(NS(=O)(=O)c4cccs4)cc3CC(=O)N([C@H](C)CO)C[C@@H]2C)cc1	.	3	-7	4	.	.
COc1cc(NC(=S)NCCO)c(OC)cc1Cl	-8	6	0	.	.	3
Cn1cnc(CCNC(=O)C[C@@H]2CC[C@@H]3[C@H](COC[C@@H](O)CN3C(=O)Nc3ccc(F)cc3)O2)c1	3	3	-3	5	-1	0
C[C@H](CO)N1C[C@H](C)[C@H](CN(C)S(=O)(=O)c2ccc(Cl)cc2)Oc2ccc(NS(=O)(=O)c3ccc(F)cc3)cc2C1=O	17	-4	-2	-3	.	-2
CC(=O)Nc1cccc(-c2csc(NCc3ccccc3)n2)c1	-2	.	3	-30*	-1	1
CC1CN(S(=O)(=O)c2cccc(C(=O)N=c3sccn3C)c2)CC(C)O1 (stereo not drawn)	-6	-6	3	-21*	4	0
CN(C)c1ccc([C@@H]2[C@@H]([N+](=O)[O-])[C@H]3C=Cc4ccccc4N3[C@H]2C(=O)c2ccc(Cl)cc2)cc1	-6	13	0	-28*	-2	2
COc1ccc2c3c(n(C)c2c1)[C@H](CO)N(Cc1ccccc1OC)CC31CN(C(=O)C2CC2)C1	.	.	.	-2	.	.
O=C(C1CCCC1)N1CC2(C1)[C@@H](c1ccccc1)[C@H](CO)N2Cc1ccc(Cl)cc1	40	-1	.	-15	-5	2
O=C(OCc1ccccn1)c1ccc(COc2ccc3ccccc3c2)o1	-7	4	-5	-26*	-3	2
CC[N+]1(CC(O)COC2CC(C)CC(C)(C)C2)CCOCC1 (stereo not drawn)	1	2	-2	20	108*	-1
CCOC(=O)C(=CNc1ccc(C(F)(F)F)cc1)C(=O)OCC	-7	.	-16	-23*	.	0
Cc1ccc(C)c(N(CC(=O)NC2CCCC2)C(=O)c2oc(C(C)(C)C)cc2C)c1	-3	-2	4	-16*	-3	0
CCN1/C(=C/C=C/c2oc3ccc(-c4ccccc4)cc3[n+]2CC)Oc2ccc(-c3ccccc3)cc21	+	34	-26	87	-2	-23
O=C(NCCCO)c1ccc2nc(-c3ccco3)c(-c3ccco3)nc2c1	-7	.	47*	2	11	55*
CCOc1ccccc1C(=O)OCC(=O)NCCc1ccc(OC)cc1	1	-16	-4	-22*	1	2
CCOC(=O)C1=C(C)NC(C)=C(C(=O)OCC)C1C	-5	.	19	-12	34*	-2
CC(C)[C@@H]1CC[C@@H](C)C[C@H]1OC[B-](F)(F)F	1	.	.	-13	-5	1
O=C(NCc1nc(-c2ccc(C(F)(F)F)cc2)no1)Nc1ccc(F)cc1F	-8	0	-10	15	.	-3
CCN1CCN(C2=C(NS(=O)(=O)c3ccc(C)cc3)C(=O)c3ccccc3C2=O)CC1	9	-9	15	-18*	1	62*
